{"source": "ChEMBL document CHEMBL4350999", "about": "“Enhanced tumor retention of NTSR1-targeted agents by employing a hydrophilic cysteine cathepsin inhibitor” (Eur J Med Chem, 2019)", "key": {"[1]": {"experiment": "Drug uptake in heart of SCID mouse xenografted with human HT-29 cells at 0.37 MBq/mouse, iv measured at 4 hrs using 177Lu labelled compound by gamma counter analysis", "assay_type": "ADME, organism-based", "conditions": "in vivo; call rule not given here", "in_short": "(§1)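 Female SCID mice (5 weeks) bore s.c. flank xenografts of HT-29 cells (5 × 10^6 in Matrigel), used at about 80 mm3 (two weeks) and randomized. Each mouse received 10 μCi (0.37 MBq) of HPLC-purified 177Lu-conjugate via tail vein. Tissues were excised, weighed and gamma-counted, expressed as %ID/g; mean ± SD, n = 5.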"}, "[2]": {"experiment": "Drug uptake in lung of SCID mouse xenografted with human HT-29 cells at 0.37 MBq/mouse, iv measured at 4 hrs using 177Lu labelled compound by gamma counter analysis", "assay_type": "ADME, organism-based", "conditions": "in vivo", "in_short": "as §1"}, "[3]": {"experiment": "Drug uptake in liver of SCID mouse xenografted with human HT-29 cells at 0.37 MBq/mouse, iv measured at 4 hrs using 177Lu labelled compound by gamma counter analysis", "assay_type": "ADME, organism-based", "conditions": "in vivo", "in_short": "as §1"}, "[4]": {"experiment": "Drug uptake in spleen of SCID mouse xenografted with human HT-29 cells at 0.37 MBq/mouse, iv measured at 4 hrs using 177Lu labelled compound by gamma counter analysis", "assay_type": "ADME, organism-based", "conditions": "in vivo", "in_short": "(§2)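 Female SCID mice (5 weeks old) received s.c. flank HT-29 cells (5 × 10^6 in Matrigel). At ~80 mm3, two weeks later, mice were randomized and given 10 μCi (0.37 MBq) of purified 177Lu conjugate i.v. by tail vein. Mice were killed at 4, 24 or 72 h. Tissues were weighed and gamma counted as %ID/g, mean ± SD, n = 5. Tumor-to-tissue ratios were calculated.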"}, "[5]": {"experiment": "Drug uptake in large intestine of SCID mouse xenografted with human HT-29 cells at 0.37 MBq/mouse, iv measured at 4 hrs using 177Lu labelled compound by gamma counter analysis", "assay_type": "ADME, organism-based", "conditions": "in vivo", "in_short": "as §1"}, "[6]": {"experiment": "Drug uptake in kidney of SCID mouse xenografted with human HT-29 cells at 0.37 MBq/mouse, iv measured at 4 hrs using 177Lu labelled compound by gamma counter analysis", "assay_type": "ADME, organism-based", "conditions": "in vivo", "in_short": "as §1"}, "[7]": {"experiment": "Drug uptake in muscle of SCID mouse xenografted with human HT-29 cells at 0.37 MBq/mouse, iv measured at 4 hrs using 177Lu labelled compound by gamma counter analysis", "assay_type": "ADME, organism-based, Muscle tissue", "conditions": "in vivo", "in_short": "as §1"}, "[8]": {"experiment": "Drug uptake in bone of SCID mouse xenografted with human HT-29 cells at 0.37 MBq/mouse, iv measured at 4 hrs using 177Lu labelled compound by gamma counter analysis", "assay_type": "ADME, organism-based, Bone element", "conditions": "in vivo", "in_short": "as §1"}, "[9]": {"experiment": "Drug uptake in blood of SCID mouse xenografted with human HT-29 cells at 0.37 MBq/mouse, iv measured at 24 hrs using 177Lu labelled compound by gamma counter analysis", "assay_type": "ADME, organism-based", "conditions": "in vivo", "in_short": "(§3)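 Female SCID mice bearing s.c. flank HT-29 xenografts (5 × 10^6 cells in Matrigel, ~80 mm3). Given 10 μCi (0.37 MBq) 177Lu conjugate i.v. by tail vein; groups sacrificed at 4, 24, 72 h. Tissues weighed and gamma-counted as %ID/g, excretion as %ID; n = 5, mean ± SD. Blocking arms: colchicine 1 mg/kg i.p. beforehand, or D-lysine 40 mg/kg co-injected.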"}, "[10]": {"experiment": "Drug uptake in SCID mouse xenografted with human HT-29 cells assessed as tumour retention level at 0.37 MBq/mouse, iv measured at 4 hrs using 177Lu labelled compound by gamma counter analysis", "assay_type": "ADME, organism-based", "conditions": "in vivo", "in_short": "as §3"}, "[11]": {"experiment": "Drug uptake in small intestine of SCID mouse xenografted with human HT-29 cells at 0.37 MBq/mouse, iv measured at 24 hrs using 177Lu labelled compound by gamma counter analysis", "assay_type": "ADME, organism-based", "conditions": "in vivo", "in_short": "as §1"}, "[12]": {"experiment": "Drug uptake in large intestine of SCID mouse xenografted with human HT-29 cells at 0.37 MBq/mouse, iv measured at 24 hrs using 177Lu labelled compound by gamma counter analysis", "assay_type": "ADME, organism-based", "conditions": "in vivo", "in_short": "as §1"}, "[13]": {"experiment": "Drug uptake in muscle of SCID mouse xenografted with human HT-29 cells at 0.37 MBq/mouse, iv measured at 24 hrs using 177Lu labelled compound by gamma counter analysis", "assay_type": "ADME, organism-based, Muscle tissue", "conditions": "in vivo", "in_short": "as §1"}, "[14]": {"experiment": "Drug uptake in bone of SCID mouse xenografted with human HT-29 cells at 0.37 MBq/mouse, iv measured at 24 hrs using 177Lu labelled compound by gamma counter analysis", "assay_type": "ADME, organism-based, Bone element", "conditions": "in vivo", "in_short": "as §3"}, "[15]": {"experiment": "Drug uptake in heart of SCID mouse xenografted with human HT-29 cells at 0.37 MBq/mouse, iv measured at 72 hrs using 177Lu labelled compound by gamma counter analysis", "assay_type": "ADME, organism-based", "conditions": "in vivo", "in_short": "as §1"}, "[16]": {"experiment": "Drug uptake in liver of SCID mouse xenografted with human HT-29 cells at 0.37 MBq/mouse, iv measured at 72 hrs using 177Lu labelled compound by gamma counter analysis", "assay_type": "ADME, organism-based", "conditions": "in vivo", "in_short": "as §1"}, "[17]": {"experiment": "Drug uptake in pancreas of SCID mouse xenografted with human HT-29 cells at 0.37 MBq/mouse, iv measured at 72 hrs using 177Lu labelled compound by gamma counter analysis", "assay_type": "ADME, organism-based", "conditions": "in vivo", "in_short": "as §1"}, "[18]": {"experiment": "Drug uptake in stomach of SCID mouse xenografted with human HT-29 cells at 0.37 MBq/mouse, iv measured at 72 hrs using 177Lu labelled compound by gamma counter analysis", "assay_type": "ADME, organism-based", "conditions": "in vivo", "in_short": "as §2"}, "[19]": {"experiment": "Drug uptake in spleen of SCID mouse xenografted with human HT-29 cells at 0.37 MBq/mouse, iv measured at 72 hrs using 177Lu labelled compound by gamma counter analysis", "assay_type": "ADME, organism-based", "conditions": "in vivo", "in_short": "as §2"}, "[20]": {"experiment": "Drug uptake in small intestine of SCID mouse xenografted with human HT-29 cells at 0.37 MBq/mouse, iv measured at 72 hrs using 177Lu labelled compound by gamma counter analysis", "assay_type": "ADME, organism-based", "conditions": "in vivo", "in_short": "as §1"}, "[21]": {"experiment": "Drug uptake in large intestine of SCID mouse xenografted with human HT-29 cells at 0.37 MBq/mouse, iv measured at 72 hrs using 177Lu labelled compound by gamma counter analysis", "assay_type": "ADME, organism-based", "conditions": "in vivo", "in_short": "as §1"}, "[22]": {"experiment": "Drug uptake in kidney of SCID mouse xenografted with human HT-29 cells at 0.37 MBq/mouse, iv measured at 72 hrs using 177Lu labelled compound by gamma counter analysis", "assay_type": "ADME, organism-based", "conditions": "in vivo", "in_short": "as §1"}, "[23]": {"experiment": "Drug uptake in brain of SCID mouse xenografted with human HT-29 cells at 0.37 MBq/mouse, iv measured at 72 hrs using 177Lu labelled compound by gamma counter analysis", "assay_type": "ADME, organism-based", "conditions": "in vivo", "in_short": "as §1"}, "[24]": {"experiment": "Drug uptake in SCID mouse xenografted with human HT-29 cells assessed as tumour retention level at 0.37 MBq/mouse, iv measured at 72 hrs using 177Lu labelled compound by gamma counter analysis", "assay_type": "ADME, organism-based", "conditions": "in vivo", "in_short": "as §3"}, "[25]": {"experiment": "Drug excretion in SCID mouse xenografted with human HT-29 cells at 0.37 MBq/mouse, iv measured after 72 hrs using 177Lu labelled compound", "assay_type": "ADME, organism-based", "conditions": "in vivo", "in_short": "as §3"}, "[26]": {"experiment": "Octanol-PBS buffer distribution coefficient, log D of 177Lu labelled compound at pH 7.4 by radiometric analysis", "assay_type": "physicochemical", "in_short": "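177Lu conjugate partitioned between 1-octanol and PBS pH 7.4. 100 μL aliquots from each layer were gamma counted, and LogD7.4 was calculated from the counts.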"}, "[27]": {"experiment": "Drug uptake in membrane of human HT-29 cells measured after 240 mins using 177Lu labelled compound by gamma counter method relative to control", "assay_type": "ADME, cell-based", "conditions": "ht-29, 4 h", "in_short": "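HT-29 cells (~1 × 10^6 in 1 mL medium) were incubated with 177Lu-conjugate (100,000 cpm) at 37 °C and sampled at 15–240 min. After medium washes, surface-bound activity was stripped with pH 2.8 glycine-HCl/NaCl buffer, and the internalized fraction was taken from the 1% SDS lysate. Fractions were gamma-counted as % of total added activity; mean ± SD, n = 3.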"}}, "data": [{"smiles": "Cc1cc(O)cc(C)c1C[C@H](NC(=O)[C@@H]1CCCN1C(=O)[C@H](CCCNC(=N)N)NC(=O)[C@H](CCCNC(=N)N)N(C)C(=O)[C@@H]1CCCN1C(=O)[C@H](CCCCN)NC(=O)[C@@H](CO)NC(=O)[C@@H](CO)NC(=O)[C@@H](CO)NC(=O)[C@H](Cc1cn(CCNC(=O)[C@H](CCCNC(=N)N)NC(=O)[C@H](CC(C)C)NC(=O)C2OC2C(=O)O)nn1)NC(=O)CN1CCN(CC(=O)O)CCN(CC(=O)O)CCN(CC(=O)O)CC1)C(=O)N[C@H](C(=O)N[C@@H](CC(C)C)C(=O)O)C(C)(C)C", "note": "(some centres not stated)", "values": [{"measurement": "Drug uptake", "setting": "[1]", "result": 0.14, "unit": "% ID/g"}, {"measurement": "Drug uptake", "setting": "[2]", "result": 0.53, "unit": "% ID/g"}, {"measurement": "Drug uptake", "setting": "[3]", "result": 0.78, "unit": "% ID/g"}, {"measurement": "Drug uptake", "setting": "[4]", "result": 1.4, "unit": "% ID/g"}, {"measurement": "Drug uptake", "setting": "[5]", "result": 1.2, "unit": "% ID/g"}, {"measurement": "Drug uptake", "setting": "[6]", "result": 67, "unit": "% ID/g"}, {"measurement": "Drug uptake", "setting": "[7]", "result": 0.09, "unit": "% ID/g"}, {"measurement": "Drug uptake", "setting": "[8]", "result": 0.8, "unit": "% ID/g"}, {"measurement": "Drug uptake", "setting": "[9]", "result": 0.01, "unit": "% ID/g"}, {"measurement": "Drug uptake", "setting": "[10]", "result": 6.4, "unit": "% ID/g"}, {"measurement": "Drug uptake", "setting": "[11]", "result": 3.2, "unit": "% ID/g"}, {"measurement": "Drug uptake", "setting": "[12]", "result": 1.1, "unit": "% ID/g"}, {"measurement": "Drug uptake", "setting": "[13]", "result": 0.04, "unit": "% ID/g"}, {"measurement": "Drug uptake", "setting": "[14]", "result": 1.1, "unit": "% ID/g"}, {"measurement": "Drug uptake", "setting": "[15]", "result": 0.04, "unit": "% ID/g"}, {"measurement": "Drug uptake", "setting": "[16]", "result": 0.67, "unit": "% ID/g"}, {"measurement": "Drug uptake", "setting": "[17]", "result": 0.15, "unit": "% ID/g"}, {"measurement": "Drug uptake", "setting": "[18]", "result": 0.21, "unit": "% ID/g"}, {"measurement": "Drug uptake", "setting": "[19]", "result": 1.9, "unit": "% ID/g"}, {"measurement": "Drug uptake", "setting": "[20]", "result": 2.3, "unit": "% ID/g"}, {"measurement": "Drug uptake", "setting": "[21]", "result": 0.73, "unit": "% ID/g"}, {"measurement": "Drug uptake", "setting": "[22]", "result": 46, "unit": "% ID/g"}, {"measurement": "Drug uptake", "setting": "[23]", "result": 0.02, "unit": "% ID/g"}, {"measurement": "Drug uptake", "setting": "[24]", "result": 3.9, "unit": "% ID/g"}, {"measurement": "Drug excretion", "setting": "[25]", "result": 80.8, "unit": "%ID"}, {"measurement": "logD", "setting": "[26]", "result": -3.78}, {"measurement": "Drug uptake", "setting": "[27]", "result": "Not Active"}]}]}
